For test [1], the target named is T1, 5-hydroxytryptamine receptor 1A (Rattus norvegicus, UniProt P19327).
T1 sequence (P19327 whole entry): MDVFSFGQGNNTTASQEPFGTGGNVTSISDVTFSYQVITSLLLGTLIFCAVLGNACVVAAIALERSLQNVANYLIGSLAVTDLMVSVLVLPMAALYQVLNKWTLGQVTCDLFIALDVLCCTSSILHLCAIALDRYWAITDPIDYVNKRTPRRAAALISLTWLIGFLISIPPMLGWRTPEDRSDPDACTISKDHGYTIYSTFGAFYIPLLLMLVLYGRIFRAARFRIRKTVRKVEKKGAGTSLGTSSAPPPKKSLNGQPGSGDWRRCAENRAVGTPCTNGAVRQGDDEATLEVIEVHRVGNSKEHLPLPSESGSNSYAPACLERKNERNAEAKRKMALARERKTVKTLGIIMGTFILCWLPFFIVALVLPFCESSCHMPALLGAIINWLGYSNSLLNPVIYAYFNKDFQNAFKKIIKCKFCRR
Put plainly: In vitro inhibition of [3H]8-OH-DPAT binding to rat 5-HT 1a receptors. Summed up: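 Rat hippocampal membranes labelled with [3H]-8-OH-DPAT by standard binding methods, in competition with eight to nine test concentrations. Specific binding was over 80% of total. IC50 derived from inhibition of specific radioligand binding by LIGAND analysis.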

For test [2], the target named is T2, Adrenergic receptor alpha-1 (Rattus norvegicus, UniProt P15823+P23944+P43140).
T2 sequence (P15823 whole entry): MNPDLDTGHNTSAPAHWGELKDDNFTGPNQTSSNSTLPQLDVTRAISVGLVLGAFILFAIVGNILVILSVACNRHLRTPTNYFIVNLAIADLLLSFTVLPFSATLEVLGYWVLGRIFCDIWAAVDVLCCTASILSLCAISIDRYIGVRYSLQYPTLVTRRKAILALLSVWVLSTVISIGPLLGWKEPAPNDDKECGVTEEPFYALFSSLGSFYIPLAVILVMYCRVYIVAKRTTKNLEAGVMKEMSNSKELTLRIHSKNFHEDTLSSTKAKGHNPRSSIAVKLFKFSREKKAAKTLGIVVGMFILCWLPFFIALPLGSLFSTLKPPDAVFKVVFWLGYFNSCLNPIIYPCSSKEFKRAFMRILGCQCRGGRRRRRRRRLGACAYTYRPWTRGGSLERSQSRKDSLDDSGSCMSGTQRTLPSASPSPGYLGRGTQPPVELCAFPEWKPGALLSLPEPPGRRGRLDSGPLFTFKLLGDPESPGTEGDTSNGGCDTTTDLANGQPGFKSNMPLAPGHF
T2 sequence (P23944 whole entry): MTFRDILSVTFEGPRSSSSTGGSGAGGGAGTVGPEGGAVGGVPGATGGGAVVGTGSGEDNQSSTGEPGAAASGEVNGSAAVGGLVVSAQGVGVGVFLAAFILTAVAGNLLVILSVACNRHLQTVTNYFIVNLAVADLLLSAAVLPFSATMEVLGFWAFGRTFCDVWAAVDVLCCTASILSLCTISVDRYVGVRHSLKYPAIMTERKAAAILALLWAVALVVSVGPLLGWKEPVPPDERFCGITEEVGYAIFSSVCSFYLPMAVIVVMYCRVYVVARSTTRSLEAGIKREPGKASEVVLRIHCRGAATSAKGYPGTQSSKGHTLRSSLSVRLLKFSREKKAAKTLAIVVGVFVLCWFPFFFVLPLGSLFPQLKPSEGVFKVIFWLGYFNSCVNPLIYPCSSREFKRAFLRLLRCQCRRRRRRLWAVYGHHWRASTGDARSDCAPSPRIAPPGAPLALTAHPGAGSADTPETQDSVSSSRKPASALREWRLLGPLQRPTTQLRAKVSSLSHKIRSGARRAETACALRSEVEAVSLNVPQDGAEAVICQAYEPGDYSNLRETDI
T2 sequence (P43140 whole entry): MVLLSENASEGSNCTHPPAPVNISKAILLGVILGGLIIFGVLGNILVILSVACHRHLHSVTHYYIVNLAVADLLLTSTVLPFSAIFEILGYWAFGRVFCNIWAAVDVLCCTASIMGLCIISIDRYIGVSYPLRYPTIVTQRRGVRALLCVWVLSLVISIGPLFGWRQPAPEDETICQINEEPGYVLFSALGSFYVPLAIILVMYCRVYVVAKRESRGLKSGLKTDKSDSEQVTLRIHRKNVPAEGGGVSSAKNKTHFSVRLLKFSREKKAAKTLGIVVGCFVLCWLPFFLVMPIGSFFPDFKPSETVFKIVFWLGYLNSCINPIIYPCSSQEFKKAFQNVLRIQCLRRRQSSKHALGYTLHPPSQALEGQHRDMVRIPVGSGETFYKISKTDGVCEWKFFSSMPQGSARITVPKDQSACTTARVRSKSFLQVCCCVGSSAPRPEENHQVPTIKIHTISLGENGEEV
Put plainly: In vitro inhibition of [3H]prazosin binding to rat alpha-1 adrenergic receptors. The format is protein assay. Summed up:
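[3H]Prazosin displacement in rat brain cortex membranes, standard binding procedure, with eight to nine concentrations of each hydrochloride salt. Specific binding was above 80% of total. LIGAND program used to obtain IC50 from inhibition of specific binding.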

In another test the target is D(2) dopamine receptor (Rattus norvegicus, UniProt P61169). Put plainly: In vitro inhibition of [3H]spiroperidol binding to rat Dopamine D2 receptors.
Test [3] is described as follows: Selectivity for D2 receptor compared to 5-HT1A receptor.
Test [4] can be described thus: Selectivity for alpha-1 receptor compared to 5-HT1A receptor.

Among the data in ChEMBL document CHEMBL1132571, “1-aryl-4-[(5-methoxy-1,2,3, 4-tetrahydronaphthalen-1-yl)alkyl]piperazines and their analogues: influence of the stereochemistry of the tetrahydronaphthalen-1-yl nucleus on 5-HT1A receptor affinity and selectivity versus alpha1 and D2 receptors. 5” (J Med Chem, 1999) are IC50 and Selectivity values, retold here.

Sequence of D(2) dopamine receptor (P61169 whole entry): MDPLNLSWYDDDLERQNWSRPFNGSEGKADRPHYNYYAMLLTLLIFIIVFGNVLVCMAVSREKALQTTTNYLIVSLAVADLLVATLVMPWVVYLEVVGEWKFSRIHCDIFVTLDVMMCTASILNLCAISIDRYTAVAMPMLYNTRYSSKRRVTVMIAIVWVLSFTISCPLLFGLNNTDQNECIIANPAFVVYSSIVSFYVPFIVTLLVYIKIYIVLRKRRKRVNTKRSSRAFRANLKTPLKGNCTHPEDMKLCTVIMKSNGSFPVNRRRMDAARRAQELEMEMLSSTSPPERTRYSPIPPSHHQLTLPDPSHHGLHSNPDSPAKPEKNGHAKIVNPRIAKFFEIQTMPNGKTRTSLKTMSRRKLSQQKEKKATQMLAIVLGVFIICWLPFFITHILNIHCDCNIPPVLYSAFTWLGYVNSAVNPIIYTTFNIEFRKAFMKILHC

What is called IC50 is the concentration needed to halve the response being measured. A higher IC50 goes with weaker potency in that assay. As for `COc1ccccc1N1CCN(CCN[C@@H]2CCCc3c(OC)cccc32)CC1`, the IC50 in test [1] was determined as 10 nM; in test [2] it was 1000 nM; at D(2) dopamine receptor it was 3200 nM. For the same compound, the Selectivity came out at 320 in test [3] and 100 in test [4].
Regarding `COc1ccccc1N1CCN(CCCNC2CCCc3c(OC)cccc32)CC1` (configuration not stated), the Selectivity in test [3] was determined as 106; in test [4] it was 88.
For `COc1ccccc1N1CCN(CCC[C@H]2CCCc3c(OC)cccc32)CC1`, the IC50 in test [1] was 1.6 nM; in test [2], 0.8 nM.
`COc1ccccc1N1CCN(CCCN[C@H]2CCCc3c(OC)cccc32)CC1`: the half-maximal inhibitory concentration (IC50) in test [1] turned out to be 34 nM; in test [2], 649 nM; at D(2) dopamine receptor, 2300 nM. The Selectivity in test [3] turned out to be 68; in test [4] it was 19.
For the compound `COc1ccccc1N1CCN(CCC(=O)N[C@H]2CCCc3c(OC)cccc32)CC1`, the IC50 in test [2] was 240 nM; on D(2) dopamine receptor, 2600 nM.
For `COc1cccc2c1CCCC2CCCN1CCN(c2ccccc2)CC1` (configuration not stated), the Selectivity worked out at 220 in test [3] and 86 in test [4].
With `COc1ccccc1N1CCN(CCNC2CCCc3c(OC)cccc32)CC1` (configuration not stated), the values for the Selectivity in test [3] and in test [4] were 49 and 29, respectively.
For `COc1ccccc1N1CCN(CCN[C@H]2CCCc3c(OC)cccc32)CC1`, the concentration for half-maximal inhibition (IC50) in test [1] came to 7 nM; in test [2] it was 228 nM; at D(2) dopamine receptor it was 650 nM. In addition, the Selectivity in test [3] came to 93; in test [4] it was 33.
On the same counts, the results for `COc1cccc2c1CCC[C@H]2CCCN1CCN(c2ccccc2)CC1` are 2.4 nM, 950 nM, 610 nM, 254 and 396.
Consider `COc1ccccc1N1CCN(CCC(=O)N[C@@H]2CCCc3c(OC)cccc32)CC1`, for which the IC50 is 770 nM in test [2] and 870 nM on D(2) dopamine receptor.
Regarding `COc1cccc2c1CCC[C@@H]2CCCN1CCN(c2ccccc2)CC1`, the values for the IC50 (in test [1]; in test [2]; on D(2) dopamine receptor) were 4.3 nM, 61 nM and 880 nM, respectively. Moreover, the Selectivity in test [3] came to 205; in test [4] it was 14.
Consider `COc1cccc2c1CCC[C@H]2CCCN1CCN(c2ccccn2)CC1`, for which the IC50 in test [1] is 2.3 nM; in test [2] it was 580 nM; at D(2) dopamine receptor it was 600 nM. In addition, the values for the Selectivity in test [3] and in test [4] were 261 and 252, respectively.
For the compound `COc1ccccc1N1CCN(CCCN[C@@H]2CCCc3c(OC)cccc32)CC1`, the values for the IC50 (in test [1]; in test [2]; on D(2) dopamine receptor) were 7 nM, 1700 nM and 1900 nM, respectively. For the same compound, the results for the Selectivity in test [3] and in test [4] were 271 and 243, respectively.
The compound `NCCCC1(CCCN)CCc2cccc(O)c2C1` registered an IC50 in test [1] of 2.5 nM.
On to `COc1ccccc1N1CCN(CCC[C@@H]2CCCc3c(OC)cccc32)CC1`, for which the values for the IC50 in test [1] and in test [2] were 1.3 nM and 33 nM, respectively.
Consider `COc1cccc2c1CCCC2CCCN1CCN(c2ccccn2)CC1` (configuration not stated), for which the Selectivity in test [3] is 259; in test [4], 122.
As to `COc1cccc2c1CCC[C@@H]2CCCN1CCN(c2ccccn2)CC1`, the IC50 in test [1] came out at 4.5 nM; in test [2] it was 85 nM; on D(2) dopamine receptor, 880 nM. The Selectivity amounted to 196 in test [3] and 19 in test [4].
